These results are taken from ChEMBL document CHEMBL3997791, “Nanomolar-Potency Aminophenyl-1,3,5-triazine Activators of the Cystic Fibrosis Transmembrane Conductance Regulator (CFTR) Chloride Channel for Prosecretory Therapy of Dry Eye Diseases” (J Med Chem, 2017).

Data set [1] addresses T1, Anoctamin-1 (Homo sapiens) (UniProt Q5XXA6).
T1 sequence (whole entry): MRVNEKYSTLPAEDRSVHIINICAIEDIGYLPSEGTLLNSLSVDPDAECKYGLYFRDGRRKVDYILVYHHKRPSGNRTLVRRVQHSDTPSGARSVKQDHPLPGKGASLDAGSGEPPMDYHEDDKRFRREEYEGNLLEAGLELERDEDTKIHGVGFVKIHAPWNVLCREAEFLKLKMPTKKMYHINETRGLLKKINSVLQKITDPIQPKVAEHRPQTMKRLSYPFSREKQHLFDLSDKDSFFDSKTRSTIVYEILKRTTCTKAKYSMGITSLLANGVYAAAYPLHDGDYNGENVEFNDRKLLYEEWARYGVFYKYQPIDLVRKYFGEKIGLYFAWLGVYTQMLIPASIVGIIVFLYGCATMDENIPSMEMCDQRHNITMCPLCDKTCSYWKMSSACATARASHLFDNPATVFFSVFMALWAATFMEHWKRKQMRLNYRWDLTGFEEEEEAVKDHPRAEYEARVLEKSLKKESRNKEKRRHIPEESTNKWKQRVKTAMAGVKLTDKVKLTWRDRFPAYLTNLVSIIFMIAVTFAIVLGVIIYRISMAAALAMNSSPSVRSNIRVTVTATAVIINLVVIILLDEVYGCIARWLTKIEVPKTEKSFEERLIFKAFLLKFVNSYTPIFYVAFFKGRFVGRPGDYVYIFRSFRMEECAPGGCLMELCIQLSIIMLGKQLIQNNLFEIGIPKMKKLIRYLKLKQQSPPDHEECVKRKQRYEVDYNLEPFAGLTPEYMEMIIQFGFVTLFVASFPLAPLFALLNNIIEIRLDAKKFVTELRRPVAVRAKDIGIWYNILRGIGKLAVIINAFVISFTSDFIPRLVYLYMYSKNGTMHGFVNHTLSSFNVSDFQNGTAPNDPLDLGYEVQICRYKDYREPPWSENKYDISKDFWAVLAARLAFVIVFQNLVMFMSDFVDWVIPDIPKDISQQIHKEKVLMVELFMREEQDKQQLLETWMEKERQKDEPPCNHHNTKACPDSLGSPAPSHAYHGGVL
The data set can be described thus: Inhibition of human TMEM16A expressed in FRT cells co-expressing YFP assessed as decrease in iodide influx at 10 uM measured after 10 mins for 2 to 12 sec in presence of ATP by fluorescence assay. It is filed as cell-based. In outline:
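FRT cells stably coexpressing TMEM16A and YFP-H148Q; compound at 10 μM. Fluorescence quenching read in plate reader after iodide addition (activation) or iodide plus ATP addition (inhibition); initial rate of iodide influx computed as linear measure of channel function. Representative of two to four experiment sets.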

A short description of data set [2]: Elevation of cytoplasmic calcium level in Fischer rat thyroid cells co-expressing YFP and human CFTR at 10 uM incubated for 5 mins by fluo-4 dye based fluorescence assay. It is filed as ADME. The settings on record: thyroid cell. Summed up: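 FRT cells in 96-well plates loaded with Fluo-4 NW, pretreated 5 min with 10 μM compound or control; 100 μM ATP added as calcium agonist. Fluorescence followed in plate reader with syringe pumps. Representative of two to four experiment sets.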

The target in data set [3] is T2, Solute carrier family 12 member 2 (Homo sapiens) (UniProt P55011).
T2 sequence (whole entry): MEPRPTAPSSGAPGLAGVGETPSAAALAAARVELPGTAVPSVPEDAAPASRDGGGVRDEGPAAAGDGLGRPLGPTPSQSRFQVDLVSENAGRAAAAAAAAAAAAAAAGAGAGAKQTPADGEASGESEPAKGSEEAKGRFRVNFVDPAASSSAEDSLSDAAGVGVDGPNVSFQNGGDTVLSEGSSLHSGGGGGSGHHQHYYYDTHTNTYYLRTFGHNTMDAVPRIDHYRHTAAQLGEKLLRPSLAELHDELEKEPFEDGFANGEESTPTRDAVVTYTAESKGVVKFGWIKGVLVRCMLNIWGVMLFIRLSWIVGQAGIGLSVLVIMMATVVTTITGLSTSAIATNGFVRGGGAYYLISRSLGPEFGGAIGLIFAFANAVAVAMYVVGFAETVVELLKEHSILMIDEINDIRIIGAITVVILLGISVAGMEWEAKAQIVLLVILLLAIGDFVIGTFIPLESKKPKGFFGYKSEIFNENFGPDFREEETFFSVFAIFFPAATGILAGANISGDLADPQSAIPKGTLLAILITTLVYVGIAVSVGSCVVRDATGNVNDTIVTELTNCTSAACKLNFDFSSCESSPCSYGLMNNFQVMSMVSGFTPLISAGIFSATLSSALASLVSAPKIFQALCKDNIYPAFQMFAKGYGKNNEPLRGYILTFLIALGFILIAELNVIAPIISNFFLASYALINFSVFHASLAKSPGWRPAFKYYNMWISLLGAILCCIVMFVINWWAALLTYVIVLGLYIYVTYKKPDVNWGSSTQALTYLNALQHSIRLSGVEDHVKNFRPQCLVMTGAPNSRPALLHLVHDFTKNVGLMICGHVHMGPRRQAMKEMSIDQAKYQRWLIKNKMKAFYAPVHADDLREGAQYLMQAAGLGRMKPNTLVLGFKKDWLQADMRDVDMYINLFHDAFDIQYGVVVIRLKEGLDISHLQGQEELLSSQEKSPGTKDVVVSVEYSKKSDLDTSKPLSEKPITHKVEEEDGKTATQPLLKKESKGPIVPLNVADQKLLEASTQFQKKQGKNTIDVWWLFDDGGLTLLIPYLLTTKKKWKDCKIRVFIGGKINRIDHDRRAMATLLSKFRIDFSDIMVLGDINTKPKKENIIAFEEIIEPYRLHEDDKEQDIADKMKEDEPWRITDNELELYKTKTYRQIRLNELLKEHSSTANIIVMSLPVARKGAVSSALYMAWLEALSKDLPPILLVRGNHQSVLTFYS
The data set can be described thus: Inhibition of NKCC1 in human primary bronchial epithelial cells assessed as effect on short-circuit current at 10 uM after 10 mins by voltage clamp method. Summed up: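 Primary human bronchial epithelial cultures (air-liquid interface) in Ussing chambers, symmetrical HCO3−-buffered solutions, 95% O2/5% CO2, 37 °C. After 10 min preincubation with 10 μM compound, sequential 20 μM amiloride, 20 μM forskolin, 10 μM CFTRinh-172, 100 μM ATP; short-circuit current recorded under voltage clamp.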

The test system of the next data set is HT-29. The data set is described as follows: Inhibition of iodide influx in human HT-29 cells expressing YFP at 10 uM measured after 10 mins for 2 to 12 sec in presence of ATP by fluorescence assay. Format: functional, cell-based. Summed up: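 HT-29 cells expressing YFP halide sensor, 10 μM compound, for non-TMEM16A calcium-activated chloride channel. Plate reader fluorescence quenching after iodide addition (activation) or iodide plus ATP addition (inhibition); initial rate of iodide influx computed as linear measure of channel function. Representative of two to four experiment sets.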

Each structure is given as a SMILES string. Activity calls are given as the source filed them. The calls are words filed in the database; no cut-off is given here.

Consider `CNc1nc(Nc2ccccc2)nc(OCC(F)(F)C(F)F)n1`, for which the inhibition entry (in data set [1]; in data set [3]; with HT-29) was “inactive” in each case. Besides, the Activity entry in data set [2] is “Non-Toxic”.

With `CCN(CC)c1nc(Nc2ccc3ncsc3c2)nc(OC(C(F)(F)F)C(F)(F)F)n1`, the inhibition result (in data set [1]; in data set [3]; with HT-29) was “inactive” in each case. Further, the Activity result in data set [2] was “Non-Toxic”.
